One experiment has as its system Enterococcus faecalis. Kind of experiment: Antibacterial activity against Enterococcus faecalis ATCC 10541. The format is functional. Summed up:
(§1)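 24 h growth-inhibition (MIC) assay. Final test concentration range was 50−3.13 μg/mL or 2.0−0.05 μg/mL depending on compound. Cefotaxime sodium served as positive control. Each experiment was repeated three times.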

The subject of the next experiment is Escherichia coli. Kind of experiment: Antibacterial activity against Escherichia coli ATCC 11775. The format is functional. As to conditions: DSM 30083 = JCM 1649 = ATCC 11775. Summed up:
as §1

In experiment [1] the target is T1, Pancreatic triacylglycerol lipase (Sus scrofa, UniProt P00591).
T1 sequence (P00591 whole entry): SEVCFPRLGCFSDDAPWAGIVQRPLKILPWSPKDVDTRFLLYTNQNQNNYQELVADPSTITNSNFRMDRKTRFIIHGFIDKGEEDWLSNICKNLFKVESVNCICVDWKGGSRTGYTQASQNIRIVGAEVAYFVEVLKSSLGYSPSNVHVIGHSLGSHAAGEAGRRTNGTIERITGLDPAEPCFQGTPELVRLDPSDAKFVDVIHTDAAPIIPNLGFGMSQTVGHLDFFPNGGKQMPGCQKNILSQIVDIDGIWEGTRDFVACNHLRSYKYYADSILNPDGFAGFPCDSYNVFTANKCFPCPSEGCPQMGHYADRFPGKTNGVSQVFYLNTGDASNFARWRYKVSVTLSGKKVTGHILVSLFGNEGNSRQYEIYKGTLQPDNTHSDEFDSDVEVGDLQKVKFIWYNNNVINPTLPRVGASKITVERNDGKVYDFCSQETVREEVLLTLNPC
Kind of experiment: Inhibition of porcine pancreatic lipase using p-NPB as substrate pretreated for 15 mins followed by substrate addition measured after 15 mins by spectrophometric method.

A further experiment concerns Staphylococcus aureus. Kind of experiment: Antibacterial activity against Staphylococcus aureus […]. The experiment is classed as functional. Summed up: as §1
A further experiment has as its system Salmonella typhimurium. Kind of experiment: Antibacterial activity against Salmonella typhimurium ATCC 6539. As to conditions: Salmonella enterica. The experiment is classed as functional, Salmonella enterica subsp. enterica serovar Typhimurium. The essentials:
as §1

For orientation: MIC means the smallest concentration in the dilution series that meets the test's criterion for growth inhibition. A high value points to a less susceptible organism. Broadly, the pIC50 is −log10 of the IC50, conventionally taken in molar units.

pIC50: −log10 of the molar value. Values after ≈ are worked out from the molar mass of the structure shown.

On to `C=C(CCC=C(C)C)C(O)Cc1c(O)c(CC2=C(O)C(C)(C)C(O)=C(C(=O)C(C)CC)C2=O)c(O)c(C(=O)C(C)C)c1O` (centres undefined), for which the MIC against Enterococcus faecalis was 0.8 µM (≈ 0.479 µg/mL); in the experiment with Escherichia coli it was 0.8 µM (≈ 0.479 µg/mL); against Staphylococcus aureus, 3.3 µM (≈ 1.98 µg/mL); in the experiment on Salmonella typhimurium, 0.8 µM (≈ 0.479 µg/mL). In addition, the pIC50 in experiment [1] is 4.84.

As for `C=C(CCC=C(C)C)C(O)Cc1c(O)c(CC2=C(O)C(C)(C)C(O)=C(C(=O)C(C)C)C2=O)c(O)c(C(=O)C(C)C)c1O` (centres undefined), the MIC with Enterococcus faecalis was 0.9 µM (≈ 0.526 µg/mL); in the experiment on Escherichia coli, 0.9 µM (≈ 0.526 µg/mL); against Staphylococcus aureus, 1.7 µM (≈ 0.994 µg/mL); with Salmonella typhimurium, 0.9 µM (≈ 0.526 µg/mL).

Take `CCC(C)C(=O)C1=C(O)C(C)(C)C(O)=C(Cc2c(O)cc(OCC=C(C)C)c(C(=O)c3ccccc3)c2O)C1=O` (centres undefined): the MIC in the experiment on Enterococcus faecalis came to 1.8 µM (≈ 0.988 µg/mL); against Escherichia coli it was 1.8 µM (≈ 0.988 µg/mL); in the experiment on Staphylococcus aureus, 1.8 µM (≈ 0.988 µg/mL); in the experiment with Salmonella typhimurium it was 0.9 µM (≈ 0.494 µg/mL).

On to `CC(C)=CCC/C(C)=C/Cc1c(O)c(CC2=C(O)C(C)(C)C(O)=C(C(=O)C(C)C)C2=O)c(O)c(C(=O)C(C)C)c1O`, for which the MIC with Enterococcus faecalis came to 1.8 µM (≈ 1.02 µg/mL); with Escherichia coli, 0.9 µM (≈ 0.512 µg/mL); in the experiment with Staphylococcus aureus it was 1.8 µM (≈ 1.02 µg/mL); against Salmonella typhimurium it was 1.8 µM (≈ 1.02 µg/mL).

As for `CC(C)=CCC[C@]1(C)Oc2c(c(O)c(CC3=C(O)C(C)(C)C(O)=C(C(=O)C(C)C)C3=O)c(O)c2C(=O)C(C)C)C[C@H]1O`, the minimal inhibitory concentration (MIC) with Enterococcus faecalis stood at 10.7 µM (≈ 6.26 µg/mL); against Escherichia coli it was 21.4 µM (≈ 12.5 µg/mL); with Staphylococcus aureus it was 85.6 µM (≈ 50.1 µg/mL); in the experiment on Salmonella typhimurium, 5.4 µM (≈ 3.16 µg/mL).

As for `CCC(C)C(=O)C1=C(O)C(C)(C)C(O)=C(Cc2c(O)c(C/C=C(\C)CCC=C(C)C)c(O)c(C(=O)C(C)C)c2O)C1=O` (centres undefined), the MIC turned out to be 1.7 µM (≈ 0.991 µg/mL) with Enterococcus faecalis, 0.9 µM (≈ 0.524 µg/mL) in the experiment on Escherichia coli, 3.4 µM (≈ 1.98 µg/mL) against Staphylococcus aureus and 1.7 µM (≈ 0.991 µg/mL) in the experiment on Salmonella typhimurium. In experiment [1], the pIC50 is 5.08.

As to `CC(C)=CCOc1cc(O)c(CC2=C(O)C(C)(C)C(O)=C(C(=O)C(C)C)C2=O)c(O)c1C(=O)c1ccccc1`, the MIC was 1.9 µM (≈ 1.02 µg/mL) against Enterococcus faecalis, 1.9 µM (≈ 1.02 µg/mL) against Escherichia coli, 1.9 µM (≈ 1.02 µg/mL) against Staphylococcus aureus and 0.9 µM (≈ 0.481 µg/mL) in the experiment with Salmonella typhimurium.

With `CO/N=C(\C(=O)N[C@@H]1C(=O)N2C(C(=O)O)=C(COC(C)=O)CS[C@H]12)c1csc(N)n1` [CEFOTAXIME SODIUM], the MIC in the experiment with Enterococcus faecalis worked out at 0.4 µM; against Escherichia coli it was 0.4 µM; against Staphylococcus aureus, 3.3 µM; with Salmonella typhimurium it was 3.3 µM.
